Experimental data taken from ChEMBL document CHEMBL1156545, “Unusual C25 steroid isomers with bicyclo[4.4.1]A/B rings from a volcano ash-derived fungus Penicillium citrinum” (J Nat Prod, 2008).
The source made the active and inactive calls. The rule behind the calls is not given here.

How the values were obtained:
[1] = biological target: T1, G-protein coupled receptor 12 (Homo sapiens) (UniProt P47775); assay: Activity at GPR12 expressed in CHO cells assessed as induction of cAMP production at 10 uM; assay type: functional, cell-based
T1 sequence (whole entry): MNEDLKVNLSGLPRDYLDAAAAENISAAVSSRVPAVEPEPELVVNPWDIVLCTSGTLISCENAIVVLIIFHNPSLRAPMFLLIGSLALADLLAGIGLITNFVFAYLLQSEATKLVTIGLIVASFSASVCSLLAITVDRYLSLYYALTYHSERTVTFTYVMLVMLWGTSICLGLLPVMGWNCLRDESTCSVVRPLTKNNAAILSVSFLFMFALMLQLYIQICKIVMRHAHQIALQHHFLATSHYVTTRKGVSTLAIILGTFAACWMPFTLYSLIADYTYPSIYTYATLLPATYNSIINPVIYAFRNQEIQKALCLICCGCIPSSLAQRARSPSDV
In short: (§1)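 Test compounds at 10 µM applied to CHO cells transfected with GPR12 and, in parallel, to untransfected wild-type CHO cells, which serve as the receptor-free comparison. The read-out is cAMP production in each cell line. The assay follows literature cAMP methods.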

CHO = assay: Induction of cAMP generation in wild-type CHO cells at 10 uM; assay type: functional, cell-based; settings: Cricetulus griseus; in short: as §1

Activity [1]	Compound	Activity (CHO)
Active	C[C@H](O)/C=C/[C@](C)(O)[C@H]1CC[C@H]2C3=CC(=O)[C@H]4CC(=CC[C@H](O)C4)[C@H]3CC[C@@]21C	inactive
Active	C[C@@H](O)/C=C/[C@](C)(O)[C@H]1CC[C@H]2C3=CC(=O)[C@H]4CC(=CC[C@H](O)C4)[C@H]3CC[C@@]21C	inactive

More lines, now with the values behind:

Compound	Activity [1]	Activity (CHO)
C/C(=C\[C@H](O)[C@H](C)O)[C@H]1CC[C@H]2C3=CC(=O)[C@H]4CC(=CC[C@H](O)C4)[C@H]3CC[C@]12C	Active	inactive
CO[C@H](/C=C(\C)[C@H]1CC[C@H]2C3=CC(=O)[C@H]4CC(=CC[C@H](O)C4)[C@H]3CC[C@]12C)[C@@H](C)O	Active	inactive
C/C(=C\[C@@H](O)[C@H](C)O)[C@H]1CC[C@H]2C3=CC(=O)[C@H]4CC(=CC[C@H](O)C4)[C@H]3CC[C@]12C	Active	inactive
